Data from ChEMBL document CHEMBL4477204, “Tetrahydroisoquinoline-Derived Urea and 2,5-Diketopiperazine Derivatives as Selective Antagonists of the Transient Receptor Potential Melastatin 8 (TRPM8) Channel Receptor and Antiprostate Cancer Agents” (J Med Chem, 2016).
Calls of active or inactive are those of the source. No cut-off for these calls is given here.

How the values were obtained:
[1] = target: Transient receptor potential cation channel subfamily M member 8 (Rattus norvegicus, UniProt Q8R455); assay: Antagonist activity at recombinant rat TRPM8 expressed in HEK293 cells assessed as inhibition of icilin-induced intracellular calcium accumulation preincubated for 5 mins followed by icilin addition by Fluo-4-AM probe-based spectrofluorimetric assay; assay type: cell-based
In short: (§1)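 HEK-293 cells stably expressing the listed TRP channel (human TRPV1; rat TRPM8, TRPA1, TRPV2, TRPV3 or TRPV4) were Fluo-4-AM loaded (4 µM, 1 h, 25 °C) and suspended in Tyrode's buffer pH 7.4. Compound was added 5 min before agonist: icilin 0.25 µM (TRPM8), capsaicin 0.1 µM (TRPV1), AITC 100 µM (TRPA1), LPC 3 µM (TRPV2), thymol 100 µM (TRPV3), 4α-PDD 1 µM (TRPV4). Agonist alone was taken as 100%. IC50 from sigmoidal fit, at least triplicate.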

LNCaP [2] = assay: Cytotoxicity against human LNCAP cells assessed as inhibition of cell growth at 10 uM after 72 hrs by trypan blue assay; assay type: functional; conditions: for inhibition of growth at 10 µM: read-out: GI
In short: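 LNCaP cells were grown in RPMI-1640 with 10% FBS and given a daily dose of compound for 72 h. Cells were then counted in a Burker chamber, with cell number also estimated from dsDNA content at 4 pg DNA/cell. Dead cells were scored with 0.4% trypan blue. Statistics used ANOVA with Bonferroni's test.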

LNCaP [3] = assay: Induction of apoptosis in human LNCAP cells assessed as increase in caspase3/7 activity at 10 uM after 72 hrs by caspase-glo 3/7 chemiluminescence assay relative to control; assay type: functional
In short: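 LNCaP cells were cultured 72 h with 10 µM compound or vehicle, then washed with PBS. Caspase-Glo 3/7 reagent was added to 1×10^4 cells/assay, incubated 1 h at room temperature in the dark, and luminescence was read. Vehicle blank was subtracted; runs were in triplicate. Camptothecin 0.1 µg/mL plus anti-Fas 0.2 µg/mL for 24 h served as the apoptosis reference.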

[4] = target: Transient receptor potential cation channel subfamily A member 1 (Rattus norvegicus, UniProt Q6RI86); assay: Antagonist activity at recombinant rat TRPA1 expressed in HEK293 cells assessed as inhibition of AITC-induced intracellular calcium accumulation preincubated for 5 mins followed by AITC addition by Fluo-4-AM probe-based spectrofluorimetric assay; assay type: cell-based; in short: as §1
[5] = target: T1, Heat sensitive channel TRPV3 (Rattus norvegicus) (UniProt Q4QYD9); assay: Antagonist activity at recombinant rat TRPV3 expressed in HEK293 cells assessed as inhibition of thymol-induced intracellular calcium accumulation up to 10 uM preincubated for 5 mins followed by thymol addition by Fluo-4-AM probe-based spectrofluorimetric assay; assay type: cell-based; in short: as §1
T1 sequence (whole entry): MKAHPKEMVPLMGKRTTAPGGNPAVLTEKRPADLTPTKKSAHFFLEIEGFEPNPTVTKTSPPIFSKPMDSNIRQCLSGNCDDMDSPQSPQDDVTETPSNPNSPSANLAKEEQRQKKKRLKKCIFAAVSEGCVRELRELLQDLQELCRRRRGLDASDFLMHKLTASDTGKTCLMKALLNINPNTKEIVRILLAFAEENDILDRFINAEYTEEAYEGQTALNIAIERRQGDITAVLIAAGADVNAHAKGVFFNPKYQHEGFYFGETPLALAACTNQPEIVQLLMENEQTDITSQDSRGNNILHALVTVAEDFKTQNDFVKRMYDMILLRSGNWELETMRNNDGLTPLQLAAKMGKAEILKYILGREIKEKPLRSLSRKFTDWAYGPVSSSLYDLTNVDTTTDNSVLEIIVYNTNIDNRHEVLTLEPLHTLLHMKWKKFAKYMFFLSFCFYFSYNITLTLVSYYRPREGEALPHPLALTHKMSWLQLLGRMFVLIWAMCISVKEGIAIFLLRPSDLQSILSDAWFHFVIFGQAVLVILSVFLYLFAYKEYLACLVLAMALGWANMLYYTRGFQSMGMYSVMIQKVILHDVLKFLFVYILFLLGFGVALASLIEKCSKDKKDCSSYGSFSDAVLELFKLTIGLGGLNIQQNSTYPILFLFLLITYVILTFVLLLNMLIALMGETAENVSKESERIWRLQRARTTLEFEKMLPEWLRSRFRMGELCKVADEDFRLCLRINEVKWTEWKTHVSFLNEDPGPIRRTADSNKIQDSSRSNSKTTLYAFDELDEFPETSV

[6] = target: Transient receptor potential cation channel subfamily V member 4 (Rattus norvegicus) (UniProt Q9ERZ8); assay: Antagonist activity at recombinant rat TRPV4 expressed in HEK293 cells assessed as inhibition of 4alphaPDD-induced intracellular calcium accumulation up to 10 uM preincubated for 5 mins followed by 4alphaPDD addition by Fluo-4-AM probe-based spectrofluorimetric assay; assay type: cell-based; in short: as §1
in vitro = conditions: C57BL/6, mouse, liver microsomes
LNCaP [7] = assay: Cytotoxicity against human LNCAP cells assessed as reduction in cell viability by measuring fluorescence gated cells at 10 uM after 72 hrs by CBNF assay (reference value: 83.3%); assay type: functional
CWR22R = assay: Cytotoxicity against human 22Rv1 cells assessed as reduction in cell viability by measuring fluorescence gated cells at 10 uM after 72 hrs by CBNF assay (reference value: 81.3%); assay type: functional
[8] = Cytotoxicity against human PNT1A cells assessed as reduction in cell viability by measuring fluorescence gated cells at 10 uM after 72 hrs by CBNF assay (reference value: 94.1%); assay type: cell-based; conditions: read-out: Activity

Chain of Transient receptor potential cation channel subfamily M member 8 (Q8R455 whole entry): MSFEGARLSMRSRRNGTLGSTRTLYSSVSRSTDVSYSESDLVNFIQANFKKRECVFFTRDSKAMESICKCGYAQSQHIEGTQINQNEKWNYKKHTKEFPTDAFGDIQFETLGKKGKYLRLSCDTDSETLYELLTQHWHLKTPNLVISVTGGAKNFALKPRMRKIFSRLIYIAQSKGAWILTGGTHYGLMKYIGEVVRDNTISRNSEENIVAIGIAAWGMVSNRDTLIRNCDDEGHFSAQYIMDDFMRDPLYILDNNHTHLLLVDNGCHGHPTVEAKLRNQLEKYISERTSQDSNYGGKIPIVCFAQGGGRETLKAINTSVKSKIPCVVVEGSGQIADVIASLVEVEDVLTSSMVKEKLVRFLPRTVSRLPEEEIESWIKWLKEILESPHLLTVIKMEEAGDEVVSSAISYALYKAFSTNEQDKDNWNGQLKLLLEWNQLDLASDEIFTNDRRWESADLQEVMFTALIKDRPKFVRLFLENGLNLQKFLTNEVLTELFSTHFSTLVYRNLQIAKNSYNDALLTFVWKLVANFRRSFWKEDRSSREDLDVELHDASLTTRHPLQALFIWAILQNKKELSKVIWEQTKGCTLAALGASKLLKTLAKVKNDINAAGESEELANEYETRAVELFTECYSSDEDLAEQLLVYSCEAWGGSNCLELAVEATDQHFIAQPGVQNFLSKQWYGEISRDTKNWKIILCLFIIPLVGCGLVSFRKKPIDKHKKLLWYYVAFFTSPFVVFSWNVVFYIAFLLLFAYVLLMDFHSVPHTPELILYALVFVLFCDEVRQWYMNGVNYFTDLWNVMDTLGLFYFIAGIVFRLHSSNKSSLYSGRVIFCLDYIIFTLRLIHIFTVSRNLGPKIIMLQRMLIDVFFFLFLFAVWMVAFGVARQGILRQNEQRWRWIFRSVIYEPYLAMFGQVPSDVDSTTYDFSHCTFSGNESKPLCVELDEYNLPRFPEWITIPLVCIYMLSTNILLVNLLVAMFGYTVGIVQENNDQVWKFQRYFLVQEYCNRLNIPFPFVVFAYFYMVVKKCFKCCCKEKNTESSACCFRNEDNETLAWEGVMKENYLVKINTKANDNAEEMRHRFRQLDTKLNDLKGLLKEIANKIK
Chain of Transient receptor potential cation channel subfamily A member 1 (Q6RI86 whole entry): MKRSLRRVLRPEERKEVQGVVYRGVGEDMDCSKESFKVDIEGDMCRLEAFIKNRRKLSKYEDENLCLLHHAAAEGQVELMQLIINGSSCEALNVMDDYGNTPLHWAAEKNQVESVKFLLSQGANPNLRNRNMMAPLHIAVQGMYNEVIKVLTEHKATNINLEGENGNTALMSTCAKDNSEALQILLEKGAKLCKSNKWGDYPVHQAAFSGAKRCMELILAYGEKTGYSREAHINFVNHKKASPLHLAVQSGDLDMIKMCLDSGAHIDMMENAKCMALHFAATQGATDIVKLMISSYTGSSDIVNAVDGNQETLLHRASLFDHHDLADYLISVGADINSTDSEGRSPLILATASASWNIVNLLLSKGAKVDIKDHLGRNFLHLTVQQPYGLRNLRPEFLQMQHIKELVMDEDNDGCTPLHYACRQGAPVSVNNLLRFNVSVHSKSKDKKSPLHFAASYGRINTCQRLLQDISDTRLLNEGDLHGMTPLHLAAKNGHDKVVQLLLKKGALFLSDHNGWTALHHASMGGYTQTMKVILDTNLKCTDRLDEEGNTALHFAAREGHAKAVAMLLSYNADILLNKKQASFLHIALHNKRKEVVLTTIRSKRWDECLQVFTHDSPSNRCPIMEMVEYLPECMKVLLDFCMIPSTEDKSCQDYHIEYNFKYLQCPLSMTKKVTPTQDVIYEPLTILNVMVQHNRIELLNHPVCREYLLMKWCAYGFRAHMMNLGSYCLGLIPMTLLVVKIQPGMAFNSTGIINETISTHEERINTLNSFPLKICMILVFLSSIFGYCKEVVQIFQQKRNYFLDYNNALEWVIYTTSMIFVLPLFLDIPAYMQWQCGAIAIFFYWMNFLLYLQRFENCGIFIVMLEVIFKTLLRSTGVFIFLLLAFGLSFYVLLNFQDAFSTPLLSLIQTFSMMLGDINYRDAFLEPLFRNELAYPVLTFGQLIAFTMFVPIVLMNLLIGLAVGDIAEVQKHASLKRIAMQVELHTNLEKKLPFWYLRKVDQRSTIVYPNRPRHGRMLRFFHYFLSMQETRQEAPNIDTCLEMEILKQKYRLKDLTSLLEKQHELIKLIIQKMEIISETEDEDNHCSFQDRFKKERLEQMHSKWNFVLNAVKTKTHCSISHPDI
Chain of Transient receptor potential cation channel subfamily V member 4 (Rattus norvegicus) (Q9ERZ8 whole entry): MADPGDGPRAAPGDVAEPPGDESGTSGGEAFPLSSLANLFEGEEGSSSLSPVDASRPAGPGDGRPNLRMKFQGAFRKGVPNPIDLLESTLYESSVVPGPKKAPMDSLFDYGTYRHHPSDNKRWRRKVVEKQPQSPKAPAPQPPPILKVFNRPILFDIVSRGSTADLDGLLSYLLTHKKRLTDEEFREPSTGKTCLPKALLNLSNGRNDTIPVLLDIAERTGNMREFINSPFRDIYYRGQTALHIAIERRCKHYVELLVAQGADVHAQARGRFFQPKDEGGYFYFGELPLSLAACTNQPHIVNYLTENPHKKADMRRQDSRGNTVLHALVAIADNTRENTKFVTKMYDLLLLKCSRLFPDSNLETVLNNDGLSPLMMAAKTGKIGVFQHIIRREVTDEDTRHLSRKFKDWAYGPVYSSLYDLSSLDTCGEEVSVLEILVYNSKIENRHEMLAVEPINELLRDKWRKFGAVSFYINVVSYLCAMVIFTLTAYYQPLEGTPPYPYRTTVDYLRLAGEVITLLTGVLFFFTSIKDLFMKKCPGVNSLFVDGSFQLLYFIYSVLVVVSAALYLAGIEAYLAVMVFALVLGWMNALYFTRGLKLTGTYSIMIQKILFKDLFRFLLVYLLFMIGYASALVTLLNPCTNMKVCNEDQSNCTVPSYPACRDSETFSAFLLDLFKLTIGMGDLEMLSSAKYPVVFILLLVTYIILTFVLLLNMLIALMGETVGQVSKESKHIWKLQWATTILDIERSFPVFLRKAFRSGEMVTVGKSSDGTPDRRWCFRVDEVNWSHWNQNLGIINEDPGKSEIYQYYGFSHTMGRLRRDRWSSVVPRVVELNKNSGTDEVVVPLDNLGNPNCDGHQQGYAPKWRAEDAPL

Row | IC50 [1] | IC50 [4] | inhibition [5] | inhibition [6] | CLint scaled at 1 h, 3 µM (in vitro) | SMILES | growth inhibition (GI) (LNCaP [2]) | Activity (LNCaP [3]) | inhibition of growth at 10 µM (LNCaP [2]) | Activity (LNCaP [7]) | Activity (CWR22R) | viability at 72 h, 10 µM [8]
1 | 0.5 µM | 10 µM | inactive | inactive | – | COc1cc2c(cc1OC)[C@H](c1ccccc1)N(C(=O)N1CCc3cc(OC)c(OC)cc3[C@@H]1c1ccccc1)CC2 (racemic) | Active | 220% | – | – | – | –
2 | 0.62 µM | 14.2 µM | inactive | inactive | 15.6 mL/min/kg | COc1cc(/C=C2\NC(=O)[C@@H]3Cc4c(OC)c(C)c(OC)c(OC)c4[C@@H](c4ccccc4)N3C2=O)c(OC)c(C)c1OC | Active | 200% | – | – | – | –
3 | 0.43 µM | 23.9 µM | inactive | inactive | – | COc1cc2c(cc1OC)[C@H](c1ccc(Cl)cc1)N(C(=O)N1CCc3cc(OC)c(OC)cc3[C@@H]1c1ccc(Cl)cc1)CC2 (racemic) | – | 190% | 50.4% | – | – | –
4 | 0.072 µM | 16.4 µM | inactive | inactive | 75.2 mL/min/kg | COc1cc2c(cc1OC)[C@H](c1ccc(F)cc1)N(C(=O)N1CCc3cc(OC)c(OC)cc3[C@@H]1c1ccc(F)cc1)CC2 (racemic) | – | 198% | 64.3% | 54.4% | 82.2% | 92.7%
